Data on 167 variants can be found in the RNAGym collection of RNA variant scans (doi:10.1002/anie.201605470).

B1: Osa-1-4 twister ribozyme (parent)
chain: CCGCCUAACACUGCCAAUGCCGGUCCCAAGCCCGGAUAAAAGUGGAGGGGGCGG

Variants of B1 are the subject of this data set. Nature of the data set: self-cleavage, relative activity (ratio to wild type); higher = more cleavage; co-transcriptional. Summed up: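 Values are relative activity: the fraction cleaved, normalised to wild type. A doped DNA template for a 54-nucleotide twister ribozyme from Oryza sativa had 97 % wild-type base and 1 % of each other base at the 48 positions downstream of the cleavage site. The RNA was transcribed in vitro for 2 h at 37 °C so that it could cleave itself co-transcriptionally, then sequenced deeply, with cleavage status scored from the presence or absence of upstream sequence in reads.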
With C27G C9G, the self-cleavage amounted to 0.07. Then C27G G45U, with 0.02; and C27G G45A, with 0.02. On to C27G G45C, for which the self-cleavage worked out at 0.03. For C26U G49A the value was 0.06; for C26U G49C, 0.06; for C26U G49U, 0.06. In the case of C26U G42A, the self-cleavage was found to be 0.13. Then C26U G42U, with 0.04; and C26U G42C, with 0.1. For C26G G34U the value was 0.08; for C26G G34C, 0.08. For C26G G34A the value was 0.18; for C27G G22C, 0.03. Consider C27G G22A, for which the self-cleavage came out at 0.05. For C27G G22U the value was 0.04.

C27G G54A: the self-cleavage was 0.06. Regarding C27G G47C, the self-cleavage worked out at 0.86.

Consider C27G G47U, for which the self-cleavage stood at 0.21.

With C27G G47A, the self-cleavage came out at 0.15.

With C27A C33A, the self-cleavage was 0.09. For C27A C33G, the self-cleavage worked out at 0.04.

Turning to C27A C33U, the self-cleavage was 0.1.

C27A G42C: the self-cleavage turned out to be 0.06. For C27A G42U the value was 0.05; for C27A G42A, 0.08; for C27A G23U, 0.04. For C27A G23A the value was 0.06. For C27A G23C the value was 0.03. For the variant C26U G53A, the self-cleavage stood at 0.22. For C26U G53C the value was 0.08; for C26U G53U, 0.11; for C27G G48C, 0.03. On to C27G G48U, for which the self-cleavage is 0.02. For C27G G48A the value was 0.04; for C26G G19A, 0.08; for C26G G19C, 0.04. For C26G G19U the value was 0.05; for C26G G42U, 0.02. For C26G G42A the value was 0.08.

Take C26G G42C: the self-cleavage worked out at 0.05. For C26U G45A the value was 0.07; for C26U G45U, 0.04. Then C26U G45C, with 0.04.

As to C26U U12A, the self-cleavage worked out at 0.2. For C26U U12G, the self-cleavage was determined as 0.23.

For the variant C26U U12C, the self-cleavage worked out at 0.09.

Take C26G G45A: the self-cleavage came out at 0.05. Take C26G G45C: the self-cleavage was determined as 0.03. Then C26G G45U, with 0.02; and C27G G35C, with 0.04. As for C27G G35A, the self-cleavage was 0.12.

On to C27G G35U, for which the self-cleavage came out at 0.1. For C26U G35C the value was 0.09.

With C26U G35U, the self-cleavage was found to be 0.88. For C26U G35A the value was 0.9; for C26G C32G, 0.09. Then C26G C32A, with 0.03; and C26G C32U, with 0.04. Turning to C26U U37A, the self-cleavage amounted to 0.79. Then C26U U37G, with 1.03; and C26U U37C, with 1; and C26G G53C, with 0.03. Then C26G G53A, with 0.11; and C26G G53U, with 0.06.

On to C26G C52U, for which the self-cleavage stood at 0.11.

As to C26G C52G, the self-cleavage turned out to be 0.16. Then C26G C52A, with 0.12. Then C26G C27G, with 0.11; and C26G C27U, with 0.07. For the variant C26G C27A, the self-cleavage turned out to be 0.05. Then C27G G13U, with 0.01.

Take C27G G13C: the self-cleavage worked out at 0.01. Then C27G G13A, with 0.03; and C27A C31A, with 0.06. For C27A C31G the value was 0.04; for C27A C31U, 0.09; for C27G G53U, 0.03. Then C27G G53A, with 0.06. In the case of C27G G53C, the self-cleavage turned out to be 0.02. For C27G G23A the value was 0.05; for C27G G23U, 0.02. For C27G G23C the value was 0.03; for C26G G22C, 0.06. Regarding C26G G22U, the self-cleavage worked out at 0.08.

Regarding C26G G22A, the self-cleavage was determined as 0.15.

Turning to C27G G44U, the self-cleavage stood at 0.05. Then C27G G44A, with 0.06; and C27G G44C, with 0.08. Then C27G G19C, with 0.03; and C27G G19A, with 0.06.

With C27G G19U, the self-cleavage was found to be 0.04.

C26A U37A: the self-cleavage amounted to 0.05. Then C26A U37C, with 0.07. For the variant C26A U37G, the self-cleavage was 0.07. Then C26G C31U, with 0.06; and C26G C31A, with 0.02. For C26G C31G the value was 0.05; for C26G C9U, 0.04; for C26G C9G, 0.09. For C26G C9A the value was 0.02.

In the case of C26U C32A, the self-cleavage came out at 0.06.

On to C26U C32U, for which the self-cleavage was 0.09.

For the variant C26U C32G, the self-cleavage came out at 0.27. As for C27A G45U, the self-cleavage is 0.07. For C27A G45C the value was 0.03. For C27A G45A the value was 0.06.

With C27A C32G, the self-cleavage turned out to be 0.06. For C27A C32A the value was 0.09; for C27A C32U, 0.06. Then C26U G50A, with 0.92. Then C26U G50U, with 0.52; and C26U G50C, with 0.26; and C26G G13U, with 0.01.

In the case of C26G G13A, the self-cleavage turned out to be 0.03. For C26G G13C the value was 0.01; for C27A C9A, 0.09; for C27A C9U, 0.07. For C27A C9G the value was 0.1; for C26G G44A, 0.09; for C26G G44C, 0.09. C26G G44U: the self-cleavage was found to be 0.08. For C26U U18A the value was 0.88. For C26U U18C the value was 0.88; for C26U U18G, 0.93; for C26U G54U, 0.62. For C26U G54A the value was 0.38; for C26U G54C, 0.3; for C27A U24G, 0.02.

As for C27A U24C, the self-cleavage amounted to 0.06. As to C27A U24A, the self-cleavage is 0.04. For C26U G19A the value was 0.14; for C26U G19C, 0.04; for C26U G19U, 0.05. Then C27A G44C, with 0.14. Then C27A G44A, with 0.1. Turning to C27A G44U, the self-cleavage amounted to 0.14. For C26G U12C the value was 0.05; for C26G U12A, 0.07; for C26G U12G, 0.07. For C26U G48C the value was 0.1; for C26U G48A, 0.82.

Regarding C26U G48U, the self-cleavage turned out to be 0.08. For C26G G50U the value was 0.09; for C26G G50A, 0.1. For the variant C26G G50C, the self-cleavage was 0.09. For C26U U24G the value was 0.04; for C26U U24C, 0.07; for C26U U24A, 0.06.

Take C27A U37A: the self-cleavage was determined as 0.26. Then C27A U37G, with 0.42; and C27A U37C, with 0.32. For C26U G34U, the self-cleavage was 0.83. Then C26U G34C, with 0.56; and C26U G34A, with 0.92. Then C26G G54A, with 0.08. For C26G G54U the value was 0.15; for C26G G54C, 0.08; for C27A G53C, 0.05. Consider C27A G53U, for which the self-cleavage worked out at 0.06. For C27A G53A the value was 0.09; for C26G U43C, 0.07. Then C26G U43A, with 0.09; and C26G U43G, with 0.07. Then C26A U12C, with 0.03; and C26A U12A, with 0.04; and C26A U12G, with 0.04.
